This note sets out measurements from ChEMBL document CHEMBL2177000, “Pharmacokinetic optimization of class-selective histone deacetylase inhibitors and identification of associated candidate predictive biomarkers of hepatocellular carcinoma tumor response” (J Med Chem, 2012).

Data set [1] has as its system Mus musculus. Nature of the data set: Up-regulation of RASSF1 gene expression in human hepatocellular carcinoma patient tumor xenografted in BALB/C mouse at 100 mg/kg, po administered every other day for 4 weeks by […]. The data set is classed as functional, organism-based. Set-up: dose 100 mg/kg. The method, boiled down:
(§1)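 Patient HCC tumor fragments (3 × 3 × 3 mm3) implanted subcutaneously in female BALB/c nu/nu mice; at ~200 (150−250) mm3 dosed orally Q2D 100 mpk in 15% Kleptose pH 4.5 tartaric buffer for about four weeks. Tumor RNA (TRIzol, DNase I) run on 22-gene qRT-PCR array, normalized to GAPDH/β-glucuronidase by ΔCt, fold change versus day 0.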
On the technique in general: A xenograft is tissue or cells of one species grown in another, often human tumour cells in immunodeficient mice.

Data set [2] deals with Mus musculus. Nature of the data set: Down-regulation of WNT5A gene expression in human hepatocellular carcinoma patient tumor xenografted in BALB/C mouse at 100 mg/kg, po administered every other day for 4 weeks by […]. It counts as functional, organism-based. Set-up: dose 100 mg/kg. The method, boiled down:
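Patient-derived HCC xenografts dosed 100 mpk Q2D PO; tumor total RNA (TRIzol, DNase I treated, column-purified) run on a customized 22-gene qRT-PCR array; ΔCt against mean of GAPDH and β-glucuronidase, fold-change relative to day 0 (pre-treatment).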

In data set [3] the test system is Mus musculus. Kind of data set: Up-regulation of CDKN2A gene expression in human hepatocellular carcinoma patient tumor xenografted in BALB/C mouse at 100 mg/kg, po administered every other day for 4 weeks by […]. Set-up: dose 100 mg/kg. The data set is classed as functional, organism-based. The method, boiled down:
as §1

Data set [4] deals with SGC-7901. Nature of the data set: Inhibition of Class 1 histone deacetylase in human SGC7901 cells assessed as […] at 0.6 to 5 uM incubated for 24 hrs by Western blot method. It counts as cell-based. In short, it runs like this: (§2)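 SGC-7901 cells (1 × 10^6) seeded overnight, treated 24 h at indicated concentrations; lysed on ice with protease inhibitor, 15 000 g supernatant; 30 μg protein by SDS-PAGE, nitrocellulose, antibody probing for acetylated histone H3 and p21, ECL detection.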
(In general: In western blotting, separated proteins are transferred to a membrane and probed.)

Data set [5] relates to Mus musculus. Kind of data set: Up-regulation of CDKN1C gene expression in human hepatocellular carcinoma patient tumor xenografted in BALB/C mouse at 100 mg/kg, po administered every other day for 4 weeks by […]. Set-up: dose 100 mg/kg. The data set is classed as functional, organism-based. In short, it runs like this:
as §1

The subject of data set [6] is SGC-7901. Nature of the data set: Inhibition of Class 1 histone deacetylase in human SGC7901 cells assessed as histone H3 acetylation at 0.6 to 5 uM incubated for 24 hrs by Western blot method. The data set is classed as cell-based. The method, boiled down:
as §2

In data set [7] the test system is Mus musculus. Kind of data set: Up-regulation of FN1 gene expression in human hepatocellular carcinoma patient tumor xenografted in BALB/C mouse at 100 mg/kg, po administered every other day for 4 weeks by […]. Further details: dose 100 mg/kg. The data set is classed as functional, organism-based. In short, it runs like this: as §1
Data set [8] concerns Mus musculus. Nature of the data set: Up-regulation of CDKN1A gene expression in human hepatocellular carcinoma patient tumor xenografted in BALB/C mouse at 100 mg/kg, po administered every other day for 4 weeks by […]. Further details: dose 100 mg/kg. It counts as functional, organism-based. In short, it runs like this:
as §1

For data set [9], the target named is Voltage-gated inwardly rectifying potassium channel KCNH2 (Homo sapiens, UniProt Q12809). Kind of data set: Inhibition of human ERG expressed in CHO cells by patch clamp method. It counts as cell-based.
In another data set the target is Cytochrome P450 2D6 (Homo sapiens, UniProt P10635). Nature of the data set: Inhibition of CYP2D6 in human liver microsomes in presence of NADPH by LC-MS/MS method. It counts as ADME, Microsome. (In general: Liver microsomes are vesicles of endoplasmic reticulum, rich in cytochrome P450 enzymes.)
For a further data set, the system named is HGC-27. The data set is classed as functional, Homo sapiens.
Data set [10] relates to Mus musculus. Kind of data set: Toxicity in human Bel7404 cells xenografted BALB/C mouse assessed as body weight loss at 100 mg/kg, po administered every other day for 4 weeks. As to conditions: in vivo, 672 h.
Data set [11] has as its system Mus musculus. Nature of the data set: AUC in BALB/C mouse at 10 mg/kg, po or 2 mg/kg, iv by LC-MS/MS method. Particulars: in vivo. The data set is classed as ADME, organism-based, Plasma. The method, boiled down: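 Female-unspecified BALB/C nude mice (15−20 g, N = 16 per arm); iv bolus 2 mg/kg in 5% DMSO/40% PEG400/55% saline and/or oral gavage 10 mg/kg as 0.445% microcrystalline cellulose microsuspension. Blood sampled at nine (iv) or eight (po) time points into sodium heparin tubes; plasma by LC-MS/MS; noncompartmental analysis.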

Another data set concerns MGC-803. The data set is classed as functional, Homo sapiens.
Data set [12] concerns SGC-7901. The data set is classed as functional, Homo sapiens.
The subject of the next data set is BGC-823. The data set is classed as functional, Homo sapiens.
A further data set concerns BEL-7404. Nature of the data set: Antitumor activity against human BEL-7404 cells xenografted in BALB/C mouse assessed as tumor growth inhibition at 100 mg/kg, po administered every other day for 4 weeks. As to conditions: BEL-7404, po, 672 h, read-out: TGI.

SMILES strings stand for the structures. The source made the active and inactive calls. The calls are words filed in the database; no cut-off is given here. Bounds are passed on as bounds.

Voltage-gated inwardly rectifying potassium channel KCNH2, sequence (Q12809 whole entry): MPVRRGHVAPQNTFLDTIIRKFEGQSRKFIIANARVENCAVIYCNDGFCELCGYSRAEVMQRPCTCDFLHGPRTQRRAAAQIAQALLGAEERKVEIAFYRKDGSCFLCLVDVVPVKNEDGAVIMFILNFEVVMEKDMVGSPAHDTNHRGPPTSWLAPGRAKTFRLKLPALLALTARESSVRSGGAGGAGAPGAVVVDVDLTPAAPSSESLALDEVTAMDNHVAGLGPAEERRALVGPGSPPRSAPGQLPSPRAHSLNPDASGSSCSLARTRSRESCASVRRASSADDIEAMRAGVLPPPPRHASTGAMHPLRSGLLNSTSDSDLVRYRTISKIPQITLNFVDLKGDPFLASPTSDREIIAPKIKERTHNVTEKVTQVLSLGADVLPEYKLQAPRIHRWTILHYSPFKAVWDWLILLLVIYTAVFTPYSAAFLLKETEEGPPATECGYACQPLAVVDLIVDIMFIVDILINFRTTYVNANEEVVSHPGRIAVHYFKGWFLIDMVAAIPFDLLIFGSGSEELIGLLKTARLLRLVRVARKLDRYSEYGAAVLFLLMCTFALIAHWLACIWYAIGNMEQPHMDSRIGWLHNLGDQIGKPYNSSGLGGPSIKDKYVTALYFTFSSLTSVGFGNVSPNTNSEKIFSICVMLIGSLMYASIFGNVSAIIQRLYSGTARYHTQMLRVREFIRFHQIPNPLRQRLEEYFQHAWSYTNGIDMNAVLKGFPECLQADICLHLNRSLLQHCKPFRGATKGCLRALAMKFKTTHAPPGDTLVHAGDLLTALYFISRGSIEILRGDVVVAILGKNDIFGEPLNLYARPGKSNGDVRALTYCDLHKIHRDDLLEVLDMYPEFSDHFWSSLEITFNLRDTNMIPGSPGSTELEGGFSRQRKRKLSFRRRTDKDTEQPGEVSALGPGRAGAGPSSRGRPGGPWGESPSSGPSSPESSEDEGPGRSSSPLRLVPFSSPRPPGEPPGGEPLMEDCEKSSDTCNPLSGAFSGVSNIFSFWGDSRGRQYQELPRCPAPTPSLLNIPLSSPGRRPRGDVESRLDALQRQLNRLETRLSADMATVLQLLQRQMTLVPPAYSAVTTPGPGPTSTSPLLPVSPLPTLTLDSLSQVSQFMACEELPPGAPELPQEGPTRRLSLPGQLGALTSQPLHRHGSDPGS
Cytochrome P450 2D6, sequence (P10635 whole entry): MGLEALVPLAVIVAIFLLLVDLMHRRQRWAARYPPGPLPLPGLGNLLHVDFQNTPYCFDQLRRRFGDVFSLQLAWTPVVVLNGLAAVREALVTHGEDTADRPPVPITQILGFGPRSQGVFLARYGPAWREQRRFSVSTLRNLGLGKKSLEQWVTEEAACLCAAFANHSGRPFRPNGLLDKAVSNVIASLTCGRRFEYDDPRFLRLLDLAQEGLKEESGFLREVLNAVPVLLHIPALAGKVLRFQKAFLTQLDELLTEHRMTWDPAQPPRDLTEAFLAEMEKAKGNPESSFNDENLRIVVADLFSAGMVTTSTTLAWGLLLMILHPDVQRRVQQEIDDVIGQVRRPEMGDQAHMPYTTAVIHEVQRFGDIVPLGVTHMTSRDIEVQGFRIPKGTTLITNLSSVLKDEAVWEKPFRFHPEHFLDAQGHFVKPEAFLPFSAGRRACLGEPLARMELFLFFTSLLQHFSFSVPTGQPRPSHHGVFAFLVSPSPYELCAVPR

Take `CN1C[C@H](C(=O)Nc2ccc(Cl)cc2)[C@@H](c2ccc(/C=C/C(=O)Nc3ccccc3N)cc2)C1` [listing 1 of 2 here]: the outcome with Mus musculus [1] and in the data set on Mus musculus [3] was inactive. The result in the data set with Mus musculus [2], in the data set with Mus musculus [5], with Mus musculus [7] and in the data set on Mus musculus [8] was Active. Further, the inhibition entry in the data set on SGC-7901 [4] and in the data set on SGC-7901 [6] was “Dose-dependent effect” in each case.

`CN1C[C@H](C(=O)Nc2ccc(Cl)cc2)[C@@H](c2ccc(/C=C/C(=O)Nc3ccccc3N)cc2F)C1` (racemic): the IC50 (in general, the concentration that inhibits the measured activity by half) was 7 µM in data set [9] and 9 µM at Cytochrome P450 2D6.

On to `CN1C[C@H](C(=O)Nc2ccc(Cl)cc2)[C@@H](c2ccc(/C=C/C(=O)Nc3ccccc3N)cc2)C1` [listing 2 of 2 here], for which the GI90 in the data set on HGC-27 was determined as 1 µM; with MGC-803, 2 µM; in the data set with SGC-7901 [12], 1.4 µM; in the data set on BGC-823, 2.2 µM. The Activity with Mus musculus [10] is given as below 10%. Also, the AUC (as a rule, the area under the concentration-time curve, a measure of exposure) with Mus musculus [11] amounted to 6316 ng·h/mL. The inhibition in vivo at 100 mg/kg in the data set with BEL-7404 is above 60%.
